In ChEMBL document CHEMBL3769319, “Antischistosomal activity of N,N'-arylurea analogs against Schistosoma japonicum” (Bioorg Med Chem Lett, 2016):
The source made the active and inactive calls. The rule behind the calls is not given here.

Key:
Schistosoma japonicum [1] = experiment: Antischistosomal activity against juvenile stage of Schistosoma japonicum after 72 hrs by microscopy; format: functional, organism-based
Method in brief: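 Juvenile S. japonicum were screened at 32 µM for 72 h. Compounds that killed worms were then tested three times in 2-fold serial dilutions from 32 to 2 µM, each incubated 72 h, and IC50 was calculated.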

Schistosoma japonicum [2] = experiment: Antischistosomal activity against juvenile stage of Schistosoma japonicum at 32 uM after 72 hrs by microscopy
Schistosoma japonicum [3] = experiment: Antischistosomal activity against juvenile stage of Schistosoma japonicum infected in ICR mouse assessed as reduction of parasite burden at 400 mg/kg, po administered as single dose measured after 14 days; format: functional; parameters: scale not given: the % may be the effect or the level left
Schistosoma japonicum [4] = experiment: Antischistosomal activity against adult stage of Schistosoma japonicum infected in ICR mouse assessed as reduction of parasite burden at 400 mg/kg, po administered as single dose measured after 14 days; format: functional; parameters: scale not given: the % may be the effect or the level left
Method in brief: (§1)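 Mice with adult S. japonicum infection got one oral dose (200 or 400 mg/kg) as an ultrasound-aided corn oil suspension; one group got an HP-β-CD complex solution instead. Untreated infected mice served as controls, 5–6 per group. Worm counts (mean, SD) gave percent worm burden reduction against control.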

Schistosoma japonicum [5] = experiment: Antischistosomal activity against adult stage of Schistosoma japonicum after 72 hrs by microscopy; format: functional, organism-based
Schistosoma japonicum [6] = experiment: Antischistosomal activity against adult stage of Schistosoma japonicum infected in ICR mouse assessed as reduction of parasite burden at 200 mg/kg, po administered as single dose measured after 14 days; format: functional; parameters: scale not given: the % may be the effect or the level left; method in brief: as §1
Schistosoma japonicum [7] = experiment: Antischistosomal activity against juvenile stage of Schistosoma japonicum infected in ICR mouse assessed as reduction of parasite burden at 200 mg/kg, po administered as single dose measured after 14 days; format: functional; parameters: scale not given: the % may be the effect or the level left
Schistosoma mansoni = experiment: Antischistosomal activity against Schistosoma mansoni infected in mouse assessed as reduction of parasite burden at 400 mg/kg, po administered as single dose; format: functional; parameters: scale not given: the % may be the effect or the level left

SMILES	IC50 (Schistosoma japonicum [1]) [µM]	Activity (Schistosoma japonicum [2])	further results
O=C(Nc1ccccc1S(=O)(=O)N1CCOCC1)Nc1ccccc1S(=O)(=O)N1CCOCC1	22.6		
O=S(=O)(Nc1ccc(Cl)c(Cl)c1)Nc1ccc(Cl)c(Cl)c1	22.6	Active	
O=C(Nc1ccc(Cl)c(Cl)c1)NN1CCN(c2ccccc2)CC1		inactive	
O=C(Nc1ccc(Cl)c(Cl)c1)Nc1cccc2cnccc12	22.6		
Cc1ccc(NC(=O)Nc2ccc(Cl)c(Cl)c2)cc1Cl	12.7		
COc1ccccc1NC(=O)Nc1ccc(Cl)c(Cl)c1		inactive	
Clc1ccc(Nc2cc(Nc3ccc(Cl)c(Cl)c3)ncn2)cc1Cl		inactive	
O=C(Nc1ccc(Cl)c(Cl)c1)Nc1cnc(Cl)c(Cl)c1	11.3		
COc1ccc(NC(=O)Nc2ccc(Cl)c(Cl)c2)cc1		inactive	
O=C(Nc1ccc(Cl)c(Cl)c1)Nc1ccc(N2CCOCC2)c(C(F)(F)F)c1	9.6		Activity (Schistosoma japonicum [3]): 18.8%; Activity (Schistosoma japonicum [4]): 3.4%; IC50 (Schistosoma japonicum [5]): 8.4 µM
O=C1N(c2ccc(Cl)c(Cl)c2)CCN1c1ccc(Cl)c(C(F)(F)F)c1		inactive	
O=C(Nc1ccc(N2CCOCC2)c(C(F)(F)F)c1)Nc1ccc(N2CCOCC2)c(C(F)(F)F)c1	22.6		
O=C1C(=O)N(c2ccc(Cl)c(C(F)(F)F)c2)C(=O)N1c1ccc(Cl)c(Cl)c1		inactive	
O=C(Nc1ccc(Cl)c(Cl)c1)Nc1ccc(Cl)c(C(F)(F)F)c1	2.5		Activity (Schistosoma japonicum [6]): 26.6%; Activity (Schistosoma japonicum [7]): 11.6%; IC50 (Schistosoma japonicum [5]): 1.5 µM
O=C(Nc1cccnc1)Nc1ccc(Cl)c(Cl)c1		inactive	
O=C(Nc1ccc(Cl)c(Cl)c1)NC12CC3CC(CC(C3)C1)C2		inactive	
O=C(Nc1cnc(Cl)c(Cl)c1)Nc1cnc(Cl)c(Cl)c1		inactive	
N#Cc1cc(NC(=O)Nc2ccc(Cl)c(Cl)c2)ccc1F	4.3		Activity (Schistosoma japonicum [3]): 14.6%; Activity (Schistosoma japonicum [4]): 11.4%; IC50 (Schistosoma japonicum [5]): 2.2 µM
O=C(Nc1cccc(Cl)c1)Nc1ccc(Cl)c(Cl)c1	10.1		
COc1cccc(NC(=O)Nc2ccc(Cl)c(Cl)c2)c1		inactive	

SMILES	IC50 (Schistosoma japonicum [1]) [µM]	Activity (Schistosoma japonicum [2])	further results
CCCCNC(=O)Nc1ccc(Cl)c(Cl)c1		inactive	
O=C(Nc1ccc(Cl)c(Cl)c1)C(=O)Nc1ccc(Cl)c(Cl)c1		inactive	
O=C(Nc1ccc(Cl)c(Cl)c1)Nc1cccc2ccccc12	12.8		
O=C(Nc1ccccn1)Nc1ccccn1		inactive	
O=C(Nc1ccc(Cl)c(Cl)c1)Nc1ccccc1F		inactive	
O=C(Nc1ccc(F)c(F)c1)Nc1ccc(Cl)c(Cl)c1	4.7		Activity (Schistosoma japonicum [3]): 27.8%; Activity (Schistosoma japonicum [4]): 0%; IC50 (Schistosoma japonicum [5]): 2.2 µM
Clc1nc(Nc2ccc(Cl)c(Cl)c2)nc(Nc2ccc(Cl)c(Cl)c2)n1		inactive	
O=C(Nc1cccnc1)Nc1cccnc1		inactive	
Nc1ccc(NC(=O)Nc2ccc(Cl)c(Cl)c2)cc1		inactive	
O=C1N(c2ccc(Cl)c(Cl)c2)C(O)C(O)N1c1ccc(Cl)c(C(F)(F)F)c1 (stereo not drawn)		inactive	
O=C(Nc1ccc(Cl)c(Cl)c1)NC1CCCCC1		inactive	
S=C(Nc1ccc(Cl)c(Cl)c1)Nc1ccc(Cl)c(Cl)c1		inactive	
O=C(Nc1ccc(Cl)c(Cl)c1)Nc1ccc(Cl)c(Cl)c1	4.4		Activity (Schistosoma japonicum [3]): 32.2%; Activity (Schistosoma mansoni): 52.5%; Activity (Schistosoma japonicum [4]): 9.3%; IC50 (Schistosoma japonicum [5]): 2.2 µM
Clc1ccc(Nc2nc(Nc3ccc(Cl)c(Cl)c3)nc(N3CCOCC3)n2)cc1Cl	19	Active	
Cc1ccc(NC(=O)Nc2ccc(Cl)c(Cl)c2)cc1		inactive	
O=C(Nc1ccc(Cl)c(C(F)(F)F)c1)Nc1ccc(Cl)c(C(F)(F)F)c1	2.8		Activity (Schistosoma japonicum [6]): 32.6%; Activity (Schistosoma japonicum [7]): 33.4%; IC50 (Schistosoma japonicum [5]): 2.2 µM
C[C@H]1[C@H](OC(=O)CCC(=O)O)O[C@@H]2O[C@@]3(C)CC[C@H]4[C@H](C)CC[C@@H]1[C@@]24OO3 [ARTESUNATE]			Activity (Schistosoma japonicum [3]): 72.4%
O=C(Nc1ccc(F)c(F)c1)Nc1ccc(F)c(F)c1	7		Activity (Schistosoma japonicum [3]): 6.4%; Activity (Schistosoma japonicum [4]): 2.3%; IC50 (Schistosoma japonicum [5]): 5.1 µM
O=C(C1CCCCC1)N1CC(=O)N2CCc3ccccc3C2C1 (stereo not drawn) [PRAZIQUANTEL]			Activity (Schistosoma japonicum [4]): 90.7%
